Rad51 HR inh = human RAD51 strand exchange inhibitors, primary screen, biochemical, fluorescence; 200,000 tested, 0.085% active; inhibition, % at 10 µM; DNA repair protein RAD51 homolog 1 (Homo sapiens), Q06609; AID 1385, 2008; hRad51 DNA strand exchange, fluorescence dequenching;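 active = inhibition above 40% at the single screening dose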;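 also: 0% = DMSO control wells and 100% = blanks with heterologous ssDNA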
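Test system: preformed human Rad51 ssDNA filaments. Compound dosing: single dose, 10 µM final compound. Incubation: filaments 15 min 37 °C, then compound 30 min. Technique: FRET fluorescence dequenching, excitation 485 nm, emission 520 nm. Read-out basis: percent inhibition from fluorescence, normalised to plate control and blank means. Benchmarks: plate controls and plate blanks.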
Hsp70 act = Hsp70 transcriptional activators, primary screen, cell-based, HeLa, Hsp70 promoter luciferase, luminescence, 10 µM; HeLa Hsp70 promoter luciferase reporter; scaled: vehicle 0, proteasome-inhibitor control 100%; activation, % at 10 µM; 200,000 tested, 0.04% active;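 active = activation above the mean across all tested compounds plus 3 SD, cutoff set per campaign, cut at about 5.5% in these data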;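 also: 100% = MG132 at 30 µM as the positive control and 0% = DMSO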
HSV augment = enhancers of HSV replication in host cells, fold increase, host cell viability | HSV replication augmentation in cells | 220,000 tested, 0.005% active | maximum fold increase | AID 1956, 2009; in the data active = maximum fold increase above about 1.5; tested in PC3 cells
HSF1 activator = HSF-1 activators, primary screen, NIH3T3-HGL cells, MG132 stress, luminescence, single point; 300,000 tested, 1.7% active; NIH3T3-HGL HSF-1 luciferase reporter, 8 h; 100% = twice DMSO control signal; AID 504408, 2011; activation, % at 9 µM;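 active = mean replicate activation of at least 50% with a set share of replicates each reaching 50%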;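 also: 0% = median of the neutral control wells and 100% = twice that signal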
MDM2 E3 inh = MDM2-luciferase reporter signal enhancers, primary screen, MDM2 E3 ligase inhibitor project, cell-based, luminescence, 1536-well; 210,000 tested, 0.11% active; signal enhancement, % at 5 µM; cell-based MDM2 ubiquitination luciferase reporter, 2 h; 0 = plate control, 100 = twice control, blank-subtracted;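 active = signal enhancement of 30% or more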;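 also: luminescence tracks abundance of the self-degrading MDM2-luciferase fusion protein; higher signal means inhibition of MDM2 E3 ligase activity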
Target sequence (Q00987 whole entry, looked up, the tested form may be a part): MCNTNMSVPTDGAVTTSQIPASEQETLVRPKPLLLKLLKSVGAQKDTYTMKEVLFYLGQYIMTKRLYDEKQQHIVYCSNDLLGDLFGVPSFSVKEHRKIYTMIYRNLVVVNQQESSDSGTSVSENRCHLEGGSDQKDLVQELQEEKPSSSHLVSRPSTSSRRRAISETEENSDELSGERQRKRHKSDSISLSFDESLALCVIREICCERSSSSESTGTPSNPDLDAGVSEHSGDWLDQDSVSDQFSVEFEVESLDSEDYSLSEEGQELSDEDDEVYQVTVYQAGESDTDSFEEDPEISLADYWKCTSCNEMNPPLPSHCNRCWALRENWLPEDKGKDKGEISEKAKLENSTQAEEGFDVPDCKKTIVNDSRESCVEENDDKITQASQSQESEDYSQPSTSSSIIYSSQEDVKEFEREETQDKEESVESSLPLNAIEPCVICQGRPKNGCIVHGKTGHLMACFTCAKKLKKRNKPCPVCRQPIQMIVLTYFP
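Assay system: stable mammalian line carrying autodegrading MDM2–luciferase fusion reporter; amount: 2000 cells seeded into each well; buffer or medium: DMEM; benchmarks: plate control and blank wells; signal: luciferase luminescence; timing: 2 h compound exposure at 37 °C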
HSF1 inhib = HSF1 inhibitors in luciferase reporter cells, primary screen, cell-based, NIH3T3, luminescence. activity change, negative = inhibition, % at 7.5 µM (by protocol). 300,000 tested, 0.77% active. NIH3T3-HGL HSE-luciferase, MG132-induced, luminescence 8 h; active compounds read low;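 active = more than half of replicate wells show activity change below -50%, luminescence cut by over half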;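 also: luciferase reports HSF-1 transcriptional activity via heat shock element; 0% = median of DMSO wells and -100% = zero luminescence signal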
Active calls of the source: *; i = inactive; ? = inconclusive; . = no result shown. Hits are enriched below; roughly 2.6% of the tested compounds scored in any of these assays.

SMILES	Rad51 HR inh	Hsp70 act	HSV augment	HSF1 activator	MDM2 E3 inh	HSF1 inhib
CS(=O)(=O)N(Cc1ccc(Cl)cc1)c1ccc(C(=O)NCCC2=CCCCC2)cc1	1.3	-0.5	i	3.7	17.9	16.8
Cc1ccc(-c2cnc(SCC(=O)N3CCCc4ccccc43)n2C)cc1	-3.6	0.1	i	.	-2.1	.
Cc1ccc(-c2nnn(CC(=O)N(Cc3cccs3)C(C(=O)NC3CCCC3)c3ccncc3)n2)cc1 (stereo not drawn)	-9.0	-0.4	i	-54.8	.	-55.2*
CCN(C(=O)COC(=O)c1cc(-c2ccccc2)nc2c1c(C)nn2-c1ccccc1)C1CCS(=O)(=O)C1 (stereo not drawn)	34.0	-0.3	i	0.0	-4.0	-0.8
Cc1cc(C(=O)CSc2nnc(Nc3ccccc3F)s2)c(C)n1CC1CCCO1 (stereo not drawn)	-2.9	-0.1	i	22.3	-9.1	-0.9
COc1ccccc1/C=C1\SC(=S)N(CCC(=O)Nc2cc(C)on2)C1=O	.	.	.	8.6	.	6.3
O=C(c1ccccn1)N(Cc1ccco1)C1(C(=O)NC2CCCC2)CCCCC1	-2.2	-0.3	i	61.1*	-18.3	22.7
CS(=O)(=O)c1ccc(NC(=O)c2ccc3c(c2)S(=O)(=O)N=C2CCCCCN23)cc1	.	.	.	-64.8	.	-53.8*
COc1ccc2[nH]c(=O)c(CN(C(=O)C(C)C)c3ccccc3OC)cc2c1	.	.	.	0.7	.	11.7
C[C@H](NC(=O)[C@@H]1Cc2ccccc2CN1)C(=O)NC1CCCC1	.	.	.	-1.0	.	4.2
Cc1nc(NC(=O)c2csc3ccccc23)sc1C	1.5	-0.2	i	61.4*	-36.8	31.2
COc1ccc(/C(C)=N/NC(=S)NCCc2ccccc2)c(O)c1	.	.	.	52.9*	.	20.7
Fc1ccc(-n2cc(-c3ccccc3)c3c(N4CCOCC4)ncnc32)cc1	3.4	-0.1	i	-58.4	-18.0	-51.9*
Cc1ccc(NC(=O)Nc2ccc(Cl)c(Cl)c2)nc1	.	.	.	53.5*	.	27.7
COc1cc(NC(=O)CSc2nnnn2-c2ccccc2)cc(OC)c1OC	-0.5	-0.4	i	-73.2	-16.4	-64.2*
CCOC(=O)Cc1cnc(NC(=O)c2ccccc2)s1	-0.8	0.1	i	-59.2	-24.4	-54.1*
COc1ccccc1N=Nc1[nH]c2ccc(C)cc2c1O	7.9	-0.2	i	7.1	6.4	-3.1
COc1cccc(C(=O)NC(=S)Nc2nnn(C)n2)c1	.	-0.1	i	2.1	-7.9	-2.8
S=C(NCc1ccco1)N1CCN(C(c2ccccc2)c2ccccc2)CC1	5.3	-0.3	i	57.6*	-4.1	35.7
CSc1ccccc1NC(=O)c1cccc(S(=O)(=O)N2CCN(C)CC2)c1	.	.	.	-18.1	.	-6.5
Cc1cc(N/N=C/c2ccc([N+](=O)[O-])o2)nc2ccccc12	5.9	-0.1	?	64.7*	-3.0	43.4
COC(=O)C(CCSC)NC(=O)c1cn(-c2ccc(OC)cc2)c(=O)c2ccccc12 (stereo not drawn)	.	.	.	-2.5	.	-5.4
C/C(CC(=O)Nc1cccc(Br)c1)=N\NC(=O)c1ccc(O)cc1O	.	.	.	18.0	.	10.8
S=C(NCCSCc1ccc(Cl)cc1Cl)Nc1ccccc1	-3.4	0.1	i	51.8*	-0.7	35.4
S=C(N/N=C1\CCc2ccccc21)NC1CCCCC1	3.6	-0.1	i	-64.2	-15.2	-55.1*
SMILES	Rad51 HR inh	Hsp70 act	HSV augment	HSF1 activator	MDM2 E3 inh	HSF1 inhib
C/C(=N/NC(=O)CNC(=O)c1cccnc1)c1cccc([N+](=O)[O-])c1	16.5	0.0	i	-1.5	-9.8	-0.3
C=CCOc1ccc(CN(C)C(=O)CNC(=O)c2ccc(-c3ccccc3)cc2)cc1	.	.	.	1.7	.	-2.8
Cc1ccc(OCc2nc(-c3ccccc3)no2)c(C)c1	0.9	0.5	i	109.0*	-9.1	56.1
O=C(COC(=O)c1ccc2c(c1[N+](=O)[O-])C(=O)c1ccccc1C2=O)NC1CC1	13.8	0.0	i	124.1*	-12.2	92.4
O=C(O)CC1=C(O)C(=O)N(c2ccccc2)C1c1ccc(Cl)cc1 (stereo not drawn)	4.1	0.3	i	-2.9	-7.4	7.2
Cc1cc(C)cc(NC(=O)[C@H](NC(=O)[C@@H]2Cc3ccccc3CN2)c2ccccc2)c1	.	.	.	20.4	.	14.2
O=C(Nc1cc(S(=O)(=O)N2CCCCC2)ccc1Oc1ccccc1)C1=COCCO1	.	.	.	-5.0	.	-0.7
CCOc1ccc(NS(=O)(=O)c2c(C(=O)N3CCCCCC3)c(C)n(C)c2C)cc1	.	.	.	6.4	.	3.4
CCOC(=O)c1sc(=NC(=O)c2ccccc2)n(C)c1C	-0.5	0.0	i	61.3*	-19.6	13.8
O=C(Nc1ccc(Cl)cc1)N1CCC(CO)(Cc2ccccc2)CC1	4.2	-0.2	i	19.8	-3.4	0.2
Cc1ccc(NC(=O)c2sc(N)nc2-c2ccc([N+](=O)[O-])cc2)c(C)c1	-3.8	.	i	63.5*	-1.8	40.8
C=C(CCC(=O)c1ccccc1)C(=O)c1ccccc1	1.8	0.0	i	102.6*	-14.5	69.9
O=C(Nc1nccs1)C(=O)c1c[nH]c2ccccc12	0.5	-0.2	i	51.0*	-20.4	12.5
Cc1cccc(Oc2coc3cc(OC(=O)c4cccs4)ccc3c2=O)c1	7.8	-0.2	i	59.0*	-14.2	29.2
COc1ccc(N(CC(=O)N2CCN(C)CC2)S(=O)(=O)c2ccccc2)cc1	.	.	.	1.9	.	-11.1
N#C/C(=C\c1ccc(OC(F)F)cc1)C(=O)N1CCCCC1	-5.1	.	i	32.9	.	3.1
COc1ccc(-c2nc3c(s2)CN(S(C)(=O)=O)CC3)cc1OC	.	.	.	-3.1	.	-2.4
O=C(O)c1csc(N/N=C/c2ccc(Br)cc2)n1	-0.9	-0.2	i	80.7*	-11.1	39.3
O=C(NC1CCSc2ccccc21)c1ccccc1F (stereo not drawn)	.	.	.	21.7	.	8.0
Cc1ccc(/C=N/NC(=O)c2nnn(-c3nonc3N)c2-c2ccc3c(c2)OCO3)s1	.	.	.	0.4	.	-0.4
O=[N+]([O-])c1ccc(O)c(C=Nc2cccc3ccccc23)c1	.	.	.	4.6	.	1.4
Cc1ccc(-c2nc(-c3nccc4ccccc34)oc2-c2ccccc2)cc1	.	.	i	54.1*	.	27.6

High-throughput results: PubChem BioAssay, several laboratories
